Broadly, the Kd is the free concentration of one partner at which half of the binding sites on the other are occupied at equilibrium, for simple one-to-one binding. High values mean a looser complex, low ones a tighter complex. A word on the ΔTm: it is the shift of the melting midpoint relative to a reference. As a reminder, the IC50 is the midpoint of a concentration-inhibition curve.

Activity calls are given as the source filed them. No cut-off for these calls is given here.

The first assay has as its system Nucleic Acid. Nature of the assay: Binding affinity to c-myc quadruplex DNA Pu27 assessed as conformational change up to 10 uM by circular dichroism in the absence of 100 mM K+. It is filed as nucleic-acid assay. A digest of the protocol: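 K+-free CD: 1 μM Pu27 in 10 mM Tris-HCl pH 7.2 with ligand at 0, 3, 5 or 10 μM, co-annealed (95 °C 5 min, slow cool, 4 °C overnight). Spectra recorded at 25 °C over 230–430 nm, 1 cm cell, two scans averaged, buffer baseline subtracted.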
On the technique in general: CD spectra are sensitive to the conformation of chiral molecules.
Turning to `COc1cc2c(cc1OC)-c1nc3ccc(OC)c(OCCCN4CCCCC4)c3cc1CC2`, the outcome was Active.

As for `COc1ccc2nc3c(cc2c1OCCN1CCCC1)CCc1cc2c(cc1-3)OCO2`, the result was Active.

On to `COc1ccc2c(cc3c([n+]2C)-c2cc4c(cc2CC3)OCO4)c1OCCCN1CCCC1`, for which the outcome was Active.

For the molecule `CCN(CC)CCCOc1c(OC)ccc2nc3c(cc12)CCc1cc2c(cc1-3)OCO2`, the result was Active.

With `COc1ccc2c(cc3c([n+]2C)-c2cc4c(cc2CC3)OCO4)c1OCCCN1CCN(C)CC1`, the outcome was Active.

Take `COc1cc2c(cc1OC)-c1c(cc3c(OCCCN4CCCCC4)c(OC)ccc3[n+]1C)CC2`: the result was Active.

The target of the next assay is Nucleic Acid. Kind of assay: Binding affinity to immobilised c-myc quadruplex DNA G4 by SPR assay. It counts as nucleic-acid assay. The method, boiled down: (§1)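 SPR: biotinylated DNA captured (~1000 RU) on GLH chip, blank reference cell. Running buffer 50 mM Tris-HCl pH 7.2, 100 mM KCl. Ligand at 0.3125–10 μM injected at 100 μL/min, 400 s association and 400 s dissociation, 25 °C; NaOH regeneration. KD by equilibrium analysis; mean ± SD of at least two runs.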
With `COc1cc2c(cc1OC)-c1nc3ccc(OC)c(OCCCN4CCCCC4)c3cc1CC2`, the Kd came to 2800 nM.

Consider `COc1ccc2nc3c(cc2c1OCCN1CCCC1)CCc1cc2c(cc1-3)OCO2`, for which the dissociation constant (Kd) worked out at 1400 nM.

In turn, `COc1ccc2c(cc3c([n+]2C)-c2cc4c(cc2CC3)OCO4)c1OCCCN1CCCC1` showed a Kd of 400 nM.

Take `CCN(CC)CCCOc1c(OC)ccc2nc3c(cc12)CCc1cc2c(cc1-3)OCO2`: the affinity, expressed as Kd, was 3000 nM.

For `COc1ccc2c(cc3c([n+]2C)-c2cc4c(cc2CC3)OCO4)c1OCCCN1CCN(C)CC1`, the affinity, expressed as Kd, was 800 nM.

Regarding `COc1cc2c(cc1OC)-c1c(cc3c(OCCCN4CCCCC4)c(OC)ccc3[n+]1C)CC2`, the dissociation constant Kd is 600 nM.

The next assay concerns CA46. Nature of the assay: Down-regulation of c-myc gene expression in human CA46 cells at 0.5 to 5 uM after 4 days by RT-PCR analysis. It is filed as functional, cell-based. A digest of the protocol:
(§2)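 Cells given ligand at 0.5, 1, 2.5 or 5 μM for 4 days. Total RNA (TRIpure) 2 μg reverse-transcribed with oligo dT18/M-MLV (42 °C 1 h). c-myc and β-actin amplified by PCR, run on 1% agarose; c-myc normalized to β-actin.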
On to `COc1cc2c(cc1OC)-c1c(cc3c(OCCCN4CCCCC4)c(OC)ccc3[n+]1C)CC2`, for which the outcome was inactive.

Another assay relates to Ramos. Kind of assay: Down-regulation of c-myc gene expression in human Ramos cells after 4 days by RT-PCR analysis. It counts as functional, cell-based. The method, boiled down:
as §2
For `COc1cc2c(cc1OC)-c1c(cc3c(OCCCN4CCCCC4)c(OC)ccc3[n+]1C)CC2`, the Activity entry is “Dose-dependent effect”.

Another assay has as its system Nucleic Acid. Nature of the assay: Binding affinity to duplex DNA F10T assessed as change in melting temperature at 2 uM by FRET-melting assay. It counts as nucleic-acid assay. A digest of the protocol: (§3)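 FRET melting of 0.2 μM dual-labelled oligo (FPu18T, FAM/TAMRA c-myc G-quadruplex; or F10T, HEG-linked hairpin duplex) in 10 mM Tris-HCl pH 7.2, 0.2 mM KCl, with or without 2 μM ligand. Excitation 470 nm, emission 530 nm, read every 1 °C from 37–99 °C after 30 s hold. ΔTm = Tm(DNA+ligand) − Tm(DNA); mean ± SD of at least three runs.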
For `COc1cc2c(cc1OC)-c1nc3ccc(OC)c(OCCCN4CCCCC4)c3cc1CC2`, the ΔTm amounted to 1 °C.

Turning to `COc1ccc2nc3c(cc2c1OCCN1CCCC1)CCc1cc2c(cc1-3)OCO2`, the ΔTm worked out at 1 °C.

For the molecule `COc1ccc2c(cc3c([n+]2C)-c2cc4c(cc2CC3)OCO4)c1OCCCN1CCCC1`, the ΔTm was 1.1 °C.

As for `CCN(CC)CCCOc1c(OC)ccc2nc3c(cc12)CCc1cc2c(cc1-3)OCO2`, the thermal shift (ΔTm) was 1 °C.

Turning to `COc1ccc2c(cc3c([n+]2C)-c2cc4c(cc2CC3)OCO4)c1OCCCN1CCN(C)CC1`, the thermal shift (ΔTm) was 0.5 °C.

Take `COc1cc2c(cc1OC)-c1c(cc3c(OCCCN4CCCCC4)c(OC)ccc3[n+]1C)CC2`: the shift in melting temperature (ΔTm) was determined as 0.8 °C.

Another assay has as its system CA46. Nature of the assay: Growth inhibition of c-myc NHE III1-deficient human CA46 cell line at 2.5 to 10 uM after 4 days by cell counting. It is filed as functional, cell-based. The method, boiled down: (§4)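 Cells seeded at 1.0×10^5 per well and exposed to ligand (2.5, 5 or 10 μM) or 0.1% DMSO for 4 days. Cell counts and viability taken daily; three repeats per point.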
With `COc1cc2c(cc1OC)-c1c(cc3c(OCCCN4CCCCC4)c(OC)ccc3[n+]1C)CC2`, the “growth inhibition (GI)” value was “inactive”.

Another assay concerns Nucleic Acid. Nature of the assay: Binding affinity to immobilised duplex DNA up to 10 uM by SPR assay. It counts as nucleic-acid assay. The method, boiled down:
as §1
(In general: In SPR one partner is held on a chip, and binding of the other changes the refractive index at the surface.)
With `COc1cc2c(cc1OC)-c1nc3ccc(OC)c(OCCCN4CCCCC4)c3cc1CC2`, the outcome was inactive.

Turning to `COc1ccc2nc3c(cc2c1OCCN1CCCC1)CCc1cc2c(cc1-3)OCO2`, the outcome was inactive.

As to `COc1ccc2c(cc3c([n+]2C)-c2cc4c(cc2CC3)OCO4)c1OCCCN1CCCC1`, the result was inactive.

Take `CCN(CC)CCCOc1c(OC)ccc2nc3c(cc12)CCc1cc2c(cc1-3)OCO2`: the outcome was inactive.

In the case of `COc1ccc2c(cc3c([n+]2C)-c2cc4c(cc2CC3)OCO4)c1OCCCN1CCN(C)CC1`, the outcome was inactive.

As to `COc1cc2c(cc1OC)-c1c(cc3c(OCCCN4CCCCC4)c(OC)ccc3[n+]1C)CC2`, the result was inactive.

The next assay has as its system Nucleic Acid. Kind of assay: Binding affinity to c-myc quadruplex DNA FPu18T assessed as change in melting temperature at 2 uM by FRET-melting assay in the presence of excess of ds26 duplex DNA. It counts as nucleic-acid assay. A digest of the protocol:
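Competition FRET melting: 0.2 μM FPu18T with 2 μM ligand in 10 mM Tris-HCl pH 7.2, 0.2 mM KCl, plus varying amounts of unlabelled self-complementary ds26 duplex as competitor. Fluorescence at 470/530 nm recorded per 1 °C step over 37–99 °C.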
With `COc1cc2c(cc1OC)-c1nc3ccc(OC)c(OCCCN4CCCCC4)c3cc1CC2`, the result was Active.

For the molecule `COc1ccc2nc3c(cc2c1OCCN1CCCC1)CCc1cc2c(cc1-3)OCO2`, the result was Active.

Consider `COc1ccc2c(cc3c([n+]2C)-c2cc4c(cc2CC3)OCO4)c1OCCCN1CCCC1`, for which the result was Active.

`CCN(CC)CCCOc1c(OC)ccc2nc3c(cc12)CCc1cc2c(cc1-3)OCO2`: the result was Active.

As to `COc1ccc2c(cc3c([n+]2C)-c2cc4c(cc2CC3)OCO4)c1OCCCN1CCN(C)CC1`, the result was Active.

On to `COc1cc2c(cc1OC)-c1c(cc3c(OCCCN4CCCCC4)c(OC)ccc3[n+]1C)CC2`, for which the outcome was Active.

A further assay concerns Nucleic Acid. Nature of the assay: Binding affinity to c-myc quadruplex DNA Pu27 assessed as conformational change up to 10 uM by circular dichroism in the presence of 100 mM K+. It is filed as nucleic-acid assay. The method, boiled down: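 CD titration of 1 μM Pu27, annealed (95 °C 5 min, slow cool, 4 °C overnight) in 10 mM Tris-HCl pH 7.2, 100 mM KCl. Ligand added stepwise (0.5–10 eq.) at 25 °C, ≥10 min equilibration per addition. Spectra 230–430 nm, 1 cm cell, average of two scans, buffer baseline subtracted.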
For `COc1cc2c(cc1OC)-c1nc3ccc(OC)c(OCCCN4CCCCC4)c3cc1CC2`, the result was Active.

Regarding `COc1ccc2nc3c(cc2c1OCCN1CCCC1)CCc1cc2c(cc1-3)OCO2`, the outcome was Active.

Regarding `COc1ccc2c(cc3c([n+]2C)-c2cc4c(cc2CC3)OCO4)c1OCCCN1CCCC1`, the result was Active.

`CCN(CC)CCCOc1c(OC)ccc2nc3c(cc12)CCc1cc2c(cc1-3)OCO2`: the outcome was Active.

For `COc1ccc2c(cc3c([n+]2C)-c2cc4c(cc2CC3)OCO4)c1OCCCN1CCN(C)CC1`, the outcome was Active.

For `COc1cc2c(cc1OC)-c1c(cc3c(OCCCN4CCCCC4)c(OC)ccc3[n+]1C)CC2`, the outcome was Active.

The subject of another assay is Nucleic Acid. Kind of assay: Binding affinity to c-myc quadruplex DNA FPu18T assessed as change in melting temperature at 2 uM by FRET-melting assay. It is filed as nucleic-acid assay. A digest of the protocol: as §3
Regarding `COc1cc2c(cc1OC)-c1nc3ccc(OC)c(OCCCN4CCCCC4)c3cc1CC2`, the thermal shift (ΔTm) turned out to be 11 °C.

Consider `COc1ccc2nc3c(cc2c1OCCN1CCCC1)CCc1cc2c(cc1-3)OCO2`, for which the shift in melting temperature (ΔTm) is 5.3 °C.

Take `COc1ccc2c(cc3c([n+]2C)-c2cc4c(cc2CC3)OCO4)c1OCCCN1CCCC1`: the shift in melting temperature (ΔTm) turned out to be 22.2 °C.

On to `CCN(CC)CCCOc1c(OC)ccc2nc3c(cc12)CCc1cc2c(cc1-3)OCO2`, for which the ΔTm was determined as 6.2 °C.

Regarding `COc1ccc2c(cc3c([n+]2C)-c2cc4c(cc2CC3)OCO4)c1OCCCN1CCN(C)CC1`, the ΔTm was 19 °C.

Regarding `COc1cc2c(cc1OC)-c1c(cc3c(OCCCN4CCCCC4)c(OC)ccc3[n+]1C)CC2`, the thermal shift (ΔTm) was determined as 23.2 °C.

A further assay concerns the target Nucleic Acid. Kind of assay: Binding affinity to c-myc quadruplex DNA Pu27 assessed as inhibition of c-myc amplification by PCR-stop assay. It counts as nucleic-acid assay. The method, boiled down: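 Pu27 template with partly complementary primer, 10 μM each, […], 2.5 U Taq and ligand at 1, 5, 10 or 25 μM (one series 50 μM). Cycling: 94 °C 2 min, then 30 × (94 °C, 58 °C, 72 °C, 30 s each). Products run on 16% native PAGE, GelRed stain; IC50 for 50% loss of amplification.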
`COc1cc2c(cc1OC)-c1nc3ccc(OC)c(OCCCN4CCCCC4)c3cc1CC2`: the IC50 is above 50000 nM.

As to `COc1ccc2nc3c(cc2c1OCCN1CCCC1)CCc1cc2c(cc1-3)OCO2`, the IC50 was above 50000 nM.

Take `COc1ccc2c(cc3c([n+]2C)-c2cc4c(cc2CC3)OCO4)c1OCCCN1CCCC1`: the half-inhibitory concentration (IC50) is 5300 nM.

On to `CCN(CC)CCCOc1c(OC)ccc2nc3c(cc12)CCc1cc2c(cc1-3)OCO2`, for which the half-maximal inhibitory concentration (IC50) is above 50000 nM.

`COc1ccc2c(cc3c([n+]2C)-c2cc4c(cc2CC3)OCO4)c1OCCCN1CCN(C)CC1`: the IC50 amounted to 9500 nM.

For the molecule `COc1cc2c(cc1OC)-c1c(cc3c(OCCCN4CCCCC4)c(OC)ccc3[n+]1C)CC2`, the half-maximal inhibitory concentration (IC50) is 5000 nM.

The test system of a further assay is Ramos. Nature of the assay: Growth inhibition of human Ramos cell line expressing c-myc NHE III1 after 4 days by cell counting. It is filed as functional, cell-based. The method, boiled down:
as §4
With `COc1cc2c(cc1OC)-c1c(cc3c(OCCCN4CCCCC4)c(OC)ccc3[n+]1C)CC2`, the “growth inhibition (GI)” value is “Dose-dependent effect”.

The record behind these values is ChEMBL document CHEMBL2034832, “12-N-Methylated 5,6-dihydrobenzo[c]acridine derivatives: a new class of highly selective ligands for c-myc G-quadruplex DNA” (Eur J Med Chem, 2012).
